Results on 5 compounds are retold here after ChEMBL document CHEMBL3779815, “Synthesis of newer 1,2,3-triazole linked chalcone and flavone hybrid compounds and evaluation of their antimicrobial and cytotoxic activities” (Eur J Med Chem, 2016).

The nature of data set [1]: Cytotoxicity against human HuH7 cells after 72 hrs by MTT assay. Format: cell-based, Huh-7. A digest of the protocol:
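Huh-7 cells, 4 × 10³/well in DMEM with 10% FBS and penicillin-streptomycin-glutamine; eight 2-fold dilutions 100-0.78 μg/mL, 72 h; MTT added 2-4 h, then isopropanol/Triton X-100/HCl solubilization 2 h dark, RT; absorbance 570 nm; CC50 as mean of at least two experiments in duplicate.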
(Tetrazolium assays rely on reduction of a dye to a coloured formazan, in cell work by metabolically active cells.)

The subject of the next data set is Enterococcus faecalis. As to the kind of experiment: Antibacterial activity against Enterococcus faecalis ATCC 29212 after 18 to 24 hrs by micro-dilution assay. It is filed as functional. Background: Dilution methods test growth across graded concentrations, often in twofold steps.
The subject of another data set is Candida tropicalis. The data set is described as follows: Antifungal activity against Candida tropicalis ATCC 750 after 18 to 24 hrs by micro-dilution method. Format: functional. A digest of the protocol: (§1)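 Microdilution MIC run as the antibacterial protocol but on Sabouraud dextrose […] pH 7.3±0.2; compounds 100 to 0.78 μg/mL in twofold steps; saline-prepared inocula 1-2 × 10⁷ cfu/mL, 0.01 mL added; 37 °C aerobic, 18-24 h; MIC read as lowest concentration without visible growth or turbidity; fluconazole reference.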

The next data set concerns Pseudomonas aeruginosa. The data set is described as follows: Antibacterial activity against Pseudomonas aeruginosa […] after 18 to 24 hrs by micro-dilution method. Format: functional.
For a further data set, the system named is Aspergillus fumigatus. The data set is described as follows: Antifungal activity against Aspergillus fumigatus clinical isolate after 18 to 24 hrs by micro-dilution method. Format: functional. A digest of the protocol:
as §1

For a further data set, the system named is Staphylococcus aureus. As to the kind of experiment: Antibacterial activity against Staphylococcus aureus […] after 18 to 24 hrs by micro-dilution method. Format: functional.
A further data set relates to Klebsiella pneumoniae. The data set is described as follows: Antibacterial activity against Klebsiella pneumoniae ATCC 27736 after 18 to 24 hrs by micro-dilution method. Format: functional.
For data set [2], the system named is Candida albicans. The data set is described as follows: Antifungal activity against Candida albicans ATCC 90028 after 18 to 24 hrs by micro-dilution method. Format: functional. A digest of the protocol:
as §1

Another data set concerns Cryptococcus neoformans. The data set is described as follows: Antifungal activity against Cryptococcus neoformans clinical isolate after 18 to 24 hrs by micro-dilution method. It is filed as functional. The method, boiled down:
as §1

For the next data set, the system named is Arthrodermataceae. As to the kind of experiment: Antifungal activity against Dermatophyte clinical isolate after 18 to 24 hrs by micro-dilution method. Format: functional. A digest of the protocol:
as §1

The subject of a further data set is Candida parapsilosis. As to the kind of experiment: Antifungal activity against Candida parapsilosis ATCC 22019 after 18 to 24 hrs by micro-dilution method. Format: functional. Particulars: Lodderomyces parapsilosis. The method, boiled down:
as §1

Data set [3] relates to Candida albicans. The data set is described as follows: Antifungal activity against Candida albicans clinical isolate after 18 to 24 hrs by micro-dilution method. Format: functional. The method, boiled down: as §1
Another data set concerns Aspergillus niger. The data set is described as follows: Antifungal activity against Aspergillus niger clinical isolate after 18 to 24 hrs by micro-dilution method. It is filed as functional. The method, boiled down: as §1
In a further data set the test system is Escherichia coli. As to the kind of experiment: Antibacterial activity against Escherichia coli ATCC 35218 after 18 to 24 hrs by micro-dilution method. Format: functional.
A further data set has as its system Shigella boydii. As to the kind of experiment: Antibacterial activity against Shigella boydii clinical isolate after 18 to 24 hrs by micro-dilution method. It is filed as functional.
In another data set the test system is Plasmodium falciparum. As to the kind of experiment: Antimalarial activity against erythrocytic stage of chloroquine sensitive Plasmodium falciparum 3D7 assessed as inhibition of parasitemia after 48 hrs by Giemsa staining based microscopic analysis. Particulars: 3D7, 48 h. It is filed as functional, organism-based. The method, boiled down:
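Asynchronous culture on human O⁺ erythrocytes, 1-1.5% parasitemia, 4% hematocrit, RPMI-1640 with HEPES, NaHCO₃, glutamine, gentamycin, Albumax II; drug 0.10-100 μg/mL, 48 h, 37 °C, medium changed at 24 h; triplicate wells; Giemsa thin smears, about 4,000 erythrocytes counted at 1,000X; % parasitemia inhibition versus control gives IC50.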

The structures appear in SMILES notation. In brackets after ≈: the same amount, converted by molar mass.

As usually defined, the CC50 is the concentration giving 50% cytotoxicity. A low value points to greater toxicity to the cells. By MIC is commonly meant the lowest concentration found to suppress growth. A low value points to greater potency. One may read the IC50 as the point on the concentration scale where inhibition reaches its midpoint. In the case of `COc1cc(OC)c2c(=O)cc(-c3ccc(OCc4cn(-c5ccccc5Cl)nn4)c(OC)c3)oc2c1`, the half-maximal cytotoxic concentration (CC50) at 72 h in data set [1] was > 100 µg/mL. Further, the MIC against Enterococcus faecalis was 50 µg/mL (≈ 96.2 µM); against Candida tropicalis, > 100 µg/mL; in the data set with Pseudomonas aeruginosa it was 50 µg/mL (≈ 96.2 µM); with Aspergillus fumigatus, > 100 µg/mL; with Staphylococcus aureus, 50 µg/mL (≈ 96.2 µM); with Klebsiella pneumoniae, 100 µg/mL (≈ 192 µM). The MIC in the data set on Candida albicans [2], against Cryptococcus neoformans, against Arthrodermataceae, against Candida parapsilosis, in the data set on Candida albicans [3] and against Aspergillus niger was > 100 µg/mL each time. Also, the MIC was 100 µg/mL (≈ 192 µM) against Escherichia coli and > 100 µg/mL in the data set with Shigella boydii. Also, the 50% inhibitory concentration (IC50) in the data set with Plasmodium falciparum amounted to 12.1 µg/mL (≈ 23.2 µM).
As for `COc1cc(OC)c2c(=O)cc(-c3ccc(OCc4cn(-c5ccc(F)cc5F)nn4)c(OC)c3)oc2c1`, the CC50 at 72 h in data set [1] is > 100 µg/mL. Also, the MIC against Enterococcus faecalis, in the data set on Candida tropicalis, in the data set with Pseudomonas aeruginosa, with Aspergillus fumigatus, against Staphylococcus aureus and with Klebsiella pneumoniae was > 100 µg/mL throughout. The minimum inhibitory concentration (MIC) with Candida albicans [2], in the data set with Cryptococcus neoformans, in the data set with Arthrodermataceae, against Candida parapsilosis, in the data set with Candida albicans [3] and with Aspergillus niger was > 100 µg/mL each time. For the same compound, the MIC in the data set with Escherichia coli and against Shigella boydii was > 100 µg/mL each time. For the same compound, in the data set on Plasmodium falciparum, the IC50 is 4.79 µg/mL (≈ 9.19 µM).
`COc1cc(O)c(C(=O)/C=C/c2ccc(OCc3cn(-c4ccc(Cl)cc4)nn3)c(OCc3cn(-c4ccc(Cl)cc4)nn3)c2)c(OC)c1`: the CC50 at 72 h in [1] is > 100 µg/mL. Moreover, the minimal inhibitory concentration (MIC) is > 100 µg/mL in the data set on Enterococcus faecalis; > 100 µg/mL against Candida tropicalis; > 100 µg/mL against Pseudomonas aeruginosa; > 100 µg/mL against Aspergillus fumigatus; > 100 µg/mL against Staphylococcus aureus; 100 µg/mL (≈ 143 µM) against Klebsiella pneumoniae. For the same compound, the MIC against Candida albicans [2], with Cryptococcus neoformans, in the data set with Arthrodermataceae, in the data set with Candida parapsilosis, with Candida albicans [3] and against Aspergillus niger was > 100 µg/mL each time. For the same compound, the MIC is 100 µg/mL (≈ 143 µM) against Escherichia coli and > 100 µg/mL in the data set on Shigella boydii. The half-maximal inhibitory concentration (IC50) in the data set with Plasmodium falciparum stood at 12.8 µg/mL (≈ 18.2 µM).
Consider `COc1cc(OC)c2c(=O)cc(-c3ccc(OCc4cn(-c5ccc(F)c(Cl)c5)nn4)c(OC)c3)oc2c1`, for which the 50% cytotoxic concentration (CC50) at 72 h in data set [1] is > 100 µg/mL. The MIC is > 100 µg/mL in the data set on Enterococcus faecalis; 12.5 µg/mL (≈ 23.2 µM) with Candida tropicalis; > 100 µg/mL with Pseudomonas aeruginosa; 50 µg/mL (≈ 92.9 µM) with Aspergillus fumigatus; > 100 µg/mL against Staphylococcus aureus; > 100 µg/mL with Klebsiella pneumoniae. In addition, the MIC in the data set with Candida albicans [2] amounted to 12.5 µg/mL (≈ 23.2 µM); with Cryptococcus neoformans, 6.25 µg/mL (≈ 11.6 µM); against Arthrodermataceae it was 12.5 µg/mL (≈ 23.2 µM); with Candida parapsilosis it was 12.5 µg/mL (≈ 23.2 µM); with Candida albicans [3], 12.5 µg/mL (≈ 23.2 µM); with Aspergillus niger, 50 µg/mL (≈ 92.9 µM). Also, the MIC with Escherichia coli and in the data set on Shigella boydii was > 100 µg/mL each time. In addition, in the data set with Plasmodium falciparum, the IC50 was 4.48 µg/mL (≈ 8.33 µM).
As to `COc1cc(O)c(C(=O)/C=C/c2ccc(OCc3cn(-c4ccc(F)c(Cl)c4)nn3)c(OCc3cn(-c4ccc(F)c(Cl)c4)nn3)c2)c(OC)c1`, the CC50 at 72 h in data set [1] was > 100 µg/mL. The MIC was 100 µg/mL (≈ 136 µM) in the data set with Enterococcus faecalis; > 100 µg/mL in the data set on Candida tropicalis; > 100 µg/mL with Pseudomonas aeruginosa; > 100 µg/mL with Aspergillus fumigatus; > 100 µg/mL in the data set with Staphylococcus aureus; > 100 µg/mL against Klebsiella pneumoniae. Further, the MIC against Candida albicans [2], in the data set with Cryptococcus neoformans, in the data set on Arthrodermataceae, in the data set on Candida parapsilosis, with Candida albicans [3] and with Aspergillus niger was > 100 µg/mL in each case. The MIC is > 100 µg/mL in the data set with Escherichia coli and 100 µg/mL (≈ 136 µM) in the data set on Shigella boydii. In addition, in the data set with Plasmodium falciparum, the IC50 is 10.9 µg/mL (≈ 14.8 µM).
